Screens as filed in PubChem BioAssay.
An excerpt weighted towards active compounds, which were near 0.55% of everything screened.
OXTR ag – human OXTR agonists, primary screen, fluorescence, CHO-OTR cells, Fluo-8 calcium; 320,000 compounds, 0.32% hits; AID 2435, 2010; Fluo-8 calcium fluorescence; normalized: DMSO 0%, oxytocin 100%; Oxytocin receptor (Homo sapiens), P30559; activation, % at 3 µM;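 active means activation above the mean of all tested compounds plus 3 SD, cutoff set per screening run, cut at about 20% in these data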;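 further: peak over basal fluorescence ratio from a 100 s FLIPR kinetic read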
V1aR counter – agonists of human V1a receptor, primary screen, counter-screen for OXTR agonist project, fluorescence, CHO-V1R cells; Vasopressin V1a receptor (Homo sapiens), P37288; Fluo-8 calcium fluorescence, agonist mode; 0% DMSO, 100% 3 nM vasopressin; activation, % at 3 µM; 320,000 compounds, 0.25% hits;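 active means activation above the mean activation of all tested compounds plus 3 SD, per screening run, cut at about 20% in these data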;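 further: signal is peak over basal fluorescence ratio across a 100 second FLIPR read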
Target sequence (P37288 whole entry, looked up): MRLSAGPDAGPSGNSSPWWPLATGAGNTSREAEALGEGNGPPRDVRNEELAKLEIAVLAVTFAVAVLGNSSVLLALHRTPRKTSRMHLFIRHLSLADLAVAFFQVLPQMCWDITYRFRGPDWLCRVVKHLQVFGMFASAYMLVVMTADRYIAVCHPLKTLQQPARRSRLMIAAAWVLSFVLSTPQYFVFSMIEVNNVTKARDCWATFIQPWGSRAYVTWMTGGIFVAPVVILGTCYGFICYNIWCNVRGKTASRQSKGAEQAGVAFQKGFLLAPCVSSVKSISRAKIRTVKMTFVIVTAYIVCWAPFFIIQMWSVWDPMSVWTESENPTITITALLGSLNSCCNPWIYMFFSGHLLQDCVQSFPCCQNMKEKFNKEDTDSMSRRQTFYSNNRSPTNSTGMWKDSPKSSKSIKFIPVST
TRPML3 ag – human TRPML3 channel agonists, primary screen, cell-based, HEK293 TRPML3-YFP, Fluo-8 calcium fluorescence, 3 µM; activation, % at 3 µM; AID 1448, 2008; Mucolipin-3 (Homo sapiens), Q8TDD5; 100% = the carbachol control signal; 220,000 compounds, 0.29% hits;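 active means activation above its plate's cutoff, the mean activation of the plate's test wells plus 3 SD, cut at about 12% in these data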;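 further: 0% = DMSO only wells and 100% = carbachol wells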
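Test system: TRPML3-YFP stable HEK293 cells. Doses: single point at 3 µM. Incubation: dye loading 1 h 37 °C then 30 min ambient, 125 s read. Signal: Fluo-8 calcium dye fluorescence, ex 470-495, em 515-575 nm. Measure: percent activation from peak-to-basal fluorescence ratio, scaled between DMSO and carbachol.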
OXTR potentiator – human OXTR potentiators, primary screen, fluorescence, CHO-OTR cells, Fluo-8 calcium; Oxytocin receptor (Homo sapiens), P30559; Fluo-8 calcium fluorescence, potentiator mode; 0% = oxytocin EC15, 100% = EC100; activation, % at 3 µM; 320,000 compounds, 0.061% hits;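 active means activation above that plate's cutoff, the mean activation of tested compounds plus 3 SD, cut at about 6.6% in these data, passing the limit was not always enough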;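 further: 100% uses oxytocin at 75 nM as the full agonist control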
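System: human OTR in CHO cells / Also added: sub-maximal oxytocin, roughly EC15 / Control set: EC15 oxytocin low, 75 nM oxytocin high / Schedule: 6 min compound pre-incubation at room temperature, 100 s kinetic read / Compound: single-point 3.0 µM / Replication: singlicate / Technique: Fluo-8 calcium dye fluorescence / Read-out basis: % activation of max/min ratio relative to oxytocin controls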
TRPN1 ag – zebrafish TRPN1 channel agonists, primary screen, cell-based, HEK293, calcium fluorescence; activation, % at 3 µM; 220,000 compounds, 0.18% hits; HEK293 zebrafish TRPN1-YFP, Fluo-8 calcium fluorescence; 100% = response to 87 µM carbachol; transient receptor potential cation channel N1 (TRPN1/NompC), Danio rerio; AID 1424, 2008;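 active means activation above its plate's cutoff, the mean activation of test wells on that plate plus 3 SD, cut at about 19% in these data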;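 further: 0% = DMSO alone and 100% = 87 µM carbachol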
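Material: zebrafish TRPN1-YFP in HEK293 cells; Doses: single test compound dose, 3 µM nominal, 0.3% DMSO; Timing: dye loading 1 h at 37 °C, then 30 min room temperature; Technique: intracellular calcium fluorescence with Fluo-8; Benchmarks: high carbachol 87 µM, low DMSO alone.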
OXTR pot confirm – human OXTR potentiators, confirmation, fluorescence, CHO-OTR cells, triplicate; shares compounds with OXTR potentiator; Fluo-8 calcium fluorescence, potentiation; scaled from low-dose to maximal oxytocin; activation, % at 3 µM; 180 tested, under 10 active; AID 434985, 2010;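 active means mean percent activation over triplicates above a cutoff set from solvent-only control plates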;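 further: compounds tested in the presence of an EC15 dose of oxytocin; 0% = EC15 oxytocin with DMSO and 100% = EC100 oxytocin with DMSO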
Starred values were filed as active, the others as inactive; · = no result given.

SMILES	OXTR ag	V1aR counter	TRPML3 ag	OXTR potentiator	TRPN1 ag	OXTR pot confirm
CN(C(=O)c1cc(COc2ccc(F)cc2Cl)on1)C1CCCc2ccccc21 (stereo not given)	1.1	5.6	·	-5.7	·	·
CN(c1ccccc1C(=O)Nc1ccc(S(=O)(=O)N2CCCCC2)cc1)S(C)(=O)=O	0.6	0.3	0.0	10.9*	1.8	-7.9
O=C(NC(=S)Nc1ccccc1N1CCOCC1)c1ccc(Br)cc1	-1.0	1.3	·	13.8*	·	3.5
ClCC1NCC(c2ccccc2Cl)c2c1[nH]c1ccccc21 (stereo not given)	5.1	1.3	-0.1	-8.3	3.6	·
C=CCn1c(N2CCCC2)nc2c1c(=O)[nH]c(=O)n2C	0.4	-0.6	-0.6	10.6*	-0.1	-5.2
CCOc1ccccc1N1CC(C(=O)NCCOc2ccccc2OC)CC1=O (stereo not given)	-0.3	0.6	·	0.9	·	·
NC(=S)N/N=C1/CCSc2ccc3ccccc3c21	-1.9	-1.3	-0.4	-10.7	-1.3	·
CC(=O)NC1=NN(C(C)=O)C(C)(CCS(=O)(=O)c2ccc(Br)cc2)S1 (stereo not given)	2.5	1.1	0.0	13.3*	-0.7	-5.6
O=C(OCCN1C(=O)c2cccc3c(N4CCOCC4)ccc(c23)C1=O)c1ccc(Cl)cc1Cl	14.0	9.2	4.3	-5.0	6.6	·
Cc1ccc(S(=O)(=O)C2(C(=O)NC3CCCCC3C)CC2)cc1 (stereo not given)	-1.3	-1.5	-0.4	17.3*	-2.5	-8.3
O=C(NCCCN1CCOCC1)C1CC(=O)N(CCc2ccccc2)C1 (stereo not given)	0.7	1.3	1.1	12.2*	-1.7	-9.7
C[C@H](CO)N1C[C@H](C)[C@@H](CN(C)C(=O)Nc2ccc(C(F)(F)F)cc2)Oc2c(cccc2N(C)C)C1=O	-0.5	0.1	·	12.1*	·	0.0
CC(=O)c1cc(CN2CCN(C(C)C)C(CCO)C2)cs1 (stereo not given)	1.5	-0.3	0.4	12.2*	1.7	-3.5
COc1ccc(CNC(=O)[C@H](C)NC(=O)C2CC(=O)N(c3ccc4c(c3)OCO4)C2)cc1 (stereo not given in full)	-0.5	-0.3	·	13.7*	·	-1.1
COc1cccc(OCC(O)CN2CCC(CN3C(=O)c4cccc5cccc(c45)C3=O)CC2)c1 (stereo not given)	3.5	0.6	0.9	-4.0	0.9	·
O=C(CCCSc1nc2ccccc2[nH]1)NCc1ccccc1	-1.2	2.5	-0.6	12.0*	-1.5	-8.2
Cc1cc(-c2onc3ccc(Cl)cc23)ccc1O	3.4	2.9	·	-5.1	·	·
Fc1ccc2c(-c3cccc(C(F)(F)F)c3)c(-c3ccccc3)ncc2c1	0.4	1.2	·	9.4*	·	-8.3
O=C(CCC1CCCCC1)NCCS(=O)(=O)N1CCN(c2ccccc2)CC1	-2.6	-1.1	·	-2.3	·	·
Cc1sc(NC(=O)CS(=O)(=O)c2ccccc2)c(C(N)=O)c1C	-1.5	0.1	·	8.1*	·	-7.8
CCOc1ccccc1/C=N/NC(=O)C[n+]1ccccc1	0.4	0.4	·	0.9	·	·
CCOC(=O)c1nc(C)n(-c2ccc(Cl)cc2)n1	-0.7	-0.2	0.1	9.9*	0.5	-1.2
O=C(OC(C(=O)NCc1ccccc1)c1ccccc1)c1ccco1 (stereo not given)	-0.3	-1.0	·	13.8*	·	-1.8
CCCOc1ccc(-c2nc(-c3ccc(N)cc3)cs2)cc1	0.4	-0.1	-0.7	-2.7	-0.1	·
CCOC(=O)c1c(C)[nH]c(C(=O)CN2C(=O)NC3(CCCC3)C2=O)c1C	1.2	0.4	1.3	6.3*	2.3	-6.6
COc1cccc(CNCCc2c[nH]c3ccccc23)c1OCc1ccc(F)cc1	17.7	7.6	1.1	-25.9	2.2	·
Cn1cccc1CC(=O)N/N=C/C=C/c1ccco1	-0.3	0.8	0.1	1.4	1.0	·
Cc1cc(OCCn2ccnc2)cc(C)c1Cl	2.7	1.7	·	-6.7	·	·
